Experimental findings from ChEMBL document CHEMBL1132696, “Design of antineoplastic agents based on the "2-phenylnaphthalene-type" structural pattern. 4. Synthesis and biological activity of 2-chloro-3-(substituted phenoxy)-1, 4-naphthoquinones and related 5,8-dihydroxy-1,4-naphthoquinones” (J Med Chem, 1999) are described below.

Some results are limits rather than exact numbers.

One test deals with SCLC. The experiment in a line: Cytotoxicity in SCLC (human lung carcinoma) cell line. The test is classed as functional, cell-based.
Test [1] addresses DNA topoisomerase II (Homo sapiens) (UniProt P11388+Q02880). Nature of the test: Relative activity to induce mammalian DNA topoisomerase II-mediated DNA cleavage. In kind it is functional.
The subject of a further test is HL-60. Nature of the test: Cytotoxicity in HL-60 (human leukemia) cell line. The test is classed as functional, cell-based.
A further test has as its system NCI. Nature of the test: Complete inhibition of cell growth of 60-human tumor cell line detected by National Cancer Institute. The test is classed as functional, cell-based. To be noted: read-out: Log IC50 (converted). In short, it runs like this:
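National Cancer Institute preclinical 60 human tumour cell line drug discovery screen. Read-out is the log IC₅₀ (M) at which complete inhibition of cell growth is detected in at least one cell line. Scored qualitatively: +++ at -7.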

Consider `COc1ccc2c3c(oc2c1)C(=O)c1c(OC)ccc(OC)c1C3=O`, for which the figures for the IC50 with SCLC and in the test on HL-60 were 1000 nM and 14500 nM, respectively. In test [1], this molecule showed an Activity of 2.

In the case of `COc1cc(OC)cc(OC2=C(Cl)C(=O)c3c(OC(C)=O)ccc(OC(C)=O)c3C2=O)c1`, the IC50 with SCLC was determined as 1100 nM; in the test with HL-60, 500 nM. Moreover, in test [1], the Activity was determined as 50. Also, in the test on NCI, the concentration for complete growth inhibition was 1000 nM.

In the case of `O=C1C=CC(=O)c2c(O)c(Oc3ccccc3)c(Cl)c(O)c21`, the half-maximal inhibitory concentration (IC50) with SCLC came to 250 nM; in the test with HL-60 it was 220 nM. In test [1], this molecule gave an Activity of 4000. The concentration for complete growth inhibition with NCI was 100 nM.

`COc1cccc(OC2=C(Oc3cccc(OC)c3)C(=O)c3c(OC)ccc(OC)c3C2=O)c1`: the IC50 with SCLC worked out at 1000 nM; with HL-60 it was 160 nM. In addition, the Activity in test [1] amounted to 0. The concentration for complete growth inhibition in the test with NCI is 100 nM.

With `COc1cccc(OC2=C(Cl)C(=O)c3c(OC)ccc(OC)c3C2=O)c1`, the results for the IC50 in the test with SCLC and in the test with HL-60 were 2000 nM and 440 nM, respectively. Besides, the Activity in test [1] amounted to 20. For the same molecule, the concentration for complete growth inhibition with NCI is 1000 nM.

As to `COc1ccc(OC)c2c1C(=O)C(Cl)=C(Oc1cccc(O)c1)C2=O`, the IC50 worked out at 300 nM in the test with SCLC and 67 nM in the test on HL-60. The Activity in test [1] stood at 10. For the same molecule, the concentration for complete growth inhibition in the test with NCI is 1000 nM.

For the molecule `O=C1C(Cl)=C(Oc2cccc(O)c2)C(=O)c2c(O)ccc(O)c21`, the IC50 in the test with SCLC came to 450 nM; in the test with HL-60 it was 160 nM. Further, the Activity in test [1] came to 100. The concentration for complete growth inhibition with NCI is 1000 nM.

With `COc1cccc(OC2=C(Cl)C(=O)c3c(O)ccc(O)c3C2=O)c1`, the values for the IC50 with SCLC and with HL-60 were 500 nM and 200 nM, respectively. The molecule also registered an Activity in test [1] of 800. For the same molecule, the concentration for complete growth inhibition with NCI is 1000 nM.

Consider `O=C1C=CC(=O)c2c(O)c(Oc3ccccc3)c(Oc3ccccc3)c(O)c21`, for which the IC50 in the test on SCLC was 100 nM; with HL-60 it was 130 nM. The same molecule showed an Activity in test [1] of 500. The concentration for complete growth inhibition in the test with NCI is 100 nM.

Take `COc1cc(OC)cc(OC2=C(Cl)C(=O)c3c(O)ccc(O)c3C2=O)c1`: the values for the IC50 in the test on SCLC and in the test on HL-60 were 750 nM and 70 nM, respectively. The same molecule showed an Activity in test [1] of 50. Moreover, in the test on NCI, the concentration for complete growth inhibition is 1000 nM.

Consider `COc1cccc(OC2=C(Cl)C(=O)c3c(OC(C)=O)ccc(OC(C)=O)c3C2=O)c1`, for which the IC50 with SCLC is 5000 nM; in the test with HL-60, 200 nM. In test [1], this molecule had an Activity of 200. Moreover, in the test on NCI, the concentration for complete growth inhibition was 1000 nM.

Take `COc1c(Cl)c(Cl)c(OC)c2c1C(=O)C=CC2=O`: the IC50 with SCLC was 750 nM; in the test on HL-60, 1000 nM. This molecule yielded an Activity in test [1] of 10.

Take `COc1cc(OC)cc(OC2=C(Cl)C(=O)c3c(OC)ccc(OC)c3C2=O)c1`: the figures for the IC50 with SCLC and in the test with HL-60 were 2000 nM and 120 nM, respectively. In test [1], the Activity was 100. For the same molecule, in the test with NCI, the concentration for complete growth inhibition was 1000 nM.

Consider `O=C1C=CC(=O)c2c(O)c(Cl)c(Cl)c(O)c21`, for which the IC50 in the test with SCLC came out at 300 nM; in the test with HL-60, 49 nM.

For `O=C1c2oc3cc(O)cc(O)c3c2C(=O)c2c(O)ccc(O)c21`, the IC50 amounted to 1500 nM in the test with SCLC and 390 nM in the test with HL-60. This molecule returned an Activity in test [1] of 2000. For the same molecule, the concentration for complete growth inhibition with NCI was 100 nM.

With `O=C1c2ccccc2C(=O)c2c1oc1cc(O)cc(O)c21`, half-maximal inhibition in the test with SCLC (IC50) was put at 1030 nM. Moreover, the Activity in test [1] is > 100000. For the same molecule, the concentration for complete growth inhibition in the test on NCI is 1000 nM.

As for `O=C1C(Cl)=C(Oc2cc(O)cc(O)c2)C(=O)c2c(O)ccc(O)c21`, the IC50 in the test with SCLC came to 500 nM; with HL-60, 250 nM. For the same molecule, the Activity in test [1] was found to be 200. For the same molecule, the concentration for complete growth inhibition in the test on NCI was 1000 nM.

For `Cc1ccc[n+](C2=C([O-])C(=O)c3c(O)ccc(O)c3C2=O)c1`, the IC50 in the test on SCLC was > 10000 nM; in the test with HL-60, 30000 nM. In test [1], this molecule came in with an Activity of 0.5.

Turning to `COc1ccc(OC)c2c1C(=O)C(Cl)=C(Cl)C2=O`, the half-maximal inhibitory concentration (IC50) stood at 1000 nM with SCLC and 220 nM in the test on HL-60. For the same molecule, in test [1], the Activity was found to be 200.

`COc1cc(OC)c2c3c(oc2c1)C(=O)c1c(OC)ccc(OC)c1C3=O`: the IC50 with SCLC was > 10000 nM; with HL-60 it was 128000 nM. Moreover, in test [1], the Activity stood at 2. Besides, the concentration for complete growth inhibition in the test on NCI was 10000 nM.
